The results in this text go back to ChEMBL document CHEMBL1158579, “Antimicrobial triterpenoid glycosides from Cephalaria scoparia” (2010).

Values after ≈ are worked out from the molar mass of the structure shown.

One experiment has as its system Escherichia coli. Nature of the experiment: Antimicrobial activity against Escherichia coli ATCC 23999 after 24 hrs by microdilution assay. The experiment is classed as functional. In outline:
(§1)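 Broth microdilution MIC in Mueller-Hinton broth. Inocula came from 24 h broth cultures grown at 37 °C, were adjusted to 0.5 McFarland and diluted 1:100 in broth. Compounds were tested at final concentrations of 256 to 0.5 µg/mL, with gentamycin at 128 to 0.25 µg/mL. Sealed plates were incubated 24 h at 37 °C. MIC was the lowest concentration with no visible growth. Clear wells were subcultured onto Mueller-Hinton agar. Triplicate.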

Another experiment concerns Pseudomonas aeruginosa. The experiment can be described thus: Antimicrobial activity against Pseudomonas aeruginosa ATCC 27853 after 24 hrs by microdilution assay. The experiment is classed as functional. In outline:
as §1
A general note: Broth dilution looks for growth in wells or tubes with falling amounts of substance.

Another experiment has as its system Salmonella enterica. The experiment can be described thus: Antimicrobial activity against Salmonella Typhimurium CCM 5445 after 24 hrs by microdilution assay. The experiment is classed as functional, Salmonella enterica subsp. enterica serovar Typhimurium. In outline:
as §1

The subject of a further experiment is Klebsiella pneumoniae. The experiment can be described thus: Antimicrobial activity against Klebsiella pneumoniae CCM 2318 after 24 hrs by microdilution assay. The experiment is classed as functional. In outline: as §1
The subject of another experiment is Staphylococcus aureus. The experiment can be described thus: Antimicrobial activity against Staphylococcus aureus ATCC 6538-P after 24 hrs by microdilution assay. The experiment is classed as functional. In outline: as §1
The test system of experiment [1] is Staphylococcus epidermidis. The experiment can be described thus: Antimicrobial activity against Staphylococcus epidermidis ATCC 12228 after 24 hrs by microdilution assay. It is filed as functional. In outline:
as §1

For the next experiment, the system named is Bacillus cereus. Nature of the experiment: Antimicrobial activity against Bacillus cereus ATCC 7064 after 24 hrs by microdilution assay. The experiment is classed as functional. In outline: as §1
Another experiment relates to Enterococcus faecalis. Nature of the experiment: Antimicrobial activity against Enterococcus faecalis ATCC 29212 after 24 hrs by microdilution assay. It is filed as functional. In outline:
as §1

With `C[C@@H]1O[C@@H](O[C@H]2[C@H](OC(=O)[C@]34CCC(C)(C)C[C@@H]3C3=CC[C@@H]5[C@@]6(C)CC[C@H](O[C@@H]7OC[C@H](O)[C@H](O)[C@H]7O)C(C)(C)[C@@H]6CC[C@@]5(C)[C@]3(C)CC4)O[C@H](CO[C@@H]3O[C@H](CO)[C@@H](O)[C@H](O)[C@H]3O)[C@@H](O)[C@@H]2O)[C@H](O)[C@H](O)[C@H]1O` [SCOPOSIDE A], the minimal inhibitory concentration (MIC) is 8 µg/mL (≈ 7.55 µM) in the experiment with Escherichia coli (ATCC 23999, 24 h); 64 µg/mL (≈ 60.4 µM) in the experiment on Pseudomonas aeruginosa (ATCC 27853, 24 h); 128 µg/mL (≈ 121 µM) against Salmonella enterica (CCM 5445, 24 h); 64 µg/mL (≈ 60.4 µM) in the experiment on Klebsiella pneumoniae (CCM 2318, 24 h); 128 µg/mL (≈ 121 µM) with Staphylococcus aureus; 64 µg/mL (≈ 60.4 µM) in experiment [1] (ATCC 12228, 24 h). Further, the MIC in the experiment with Bacillus cereus (ATCC 7064, 24 h) was 16 µg/mL (≈ 15.1 µM); in the experiment with Enterococcus faecalis (ATCC 29212, 24 h) it was 32 µg/mL (≈ 30.2 µM).

As to `C[C@@H]1O[C@@H](O[C@H]2[C@H](O)[C@@H](O)[C@H](O[C@H]3CC[C@]4(C)[C@H]5CC=C6[C@H]7CC(C)(C)CC[C@]7(C(=O)O[C@@H]7O[C@H](CO[C@@H]8O[C@H](CO)[C@@H](O)[C@H](O)[C@H]8O)[C@@H](O)[C@H](O)[C@H]7O)CC[C@@]6(C)[C@]5(C)CC[C@H]4C3(C)C)O[C@@H]2CO)[C@H](O)[C@H](O[C@@H]2OC[C@@H](O[C@@H]3OC[C@@H](O)[C@H](O)[C@H]3O)[C@H](O)[C@H]2O)[C@H]1O` [SCOPOSIDE B], the MIC in the experiment on Escherichia coli (ATCC 23999, 24 h) was 128 µg/mL (≈ 94.6 µM); with Pseudomonas aeruginosa (ATCC 27853, 24 h), 64 µg/mL (≈ 47.3 µM); against Salmonella enterica (CCM 5445, 24 h) it was 64 µg/mL (≈ 47.3 µM); against Klebsiella pneumoniae (CCM 2318, 24 h), 64 µg/mL (≈ 47.3 µM); with Staphylococcus aureus it was 256 µg/mL (≈ 189 µM); in experiment [1] (ATCC 12228, 24 h) it was 128 µg/mL (≈ 94.6 µM). Moreover, the MIC was 16 µg/mL (≈ 11.8 µM) with Bacillus cereus (ATCC 7064, 24 h) and 64 µg/mL (≈ 47.3 µM) against Enterococcus faecalis (ATCC 29212, 24 h).

Turning to `C[C@@H]1O[C@@H](O[C@H]2[C@H](O[C@H]3CC[C@]4(C)[C@H]5CC=C6[C@H]7CC(C)(C)CC[C@]7(C(=O)O[C@@H]7O[C@H](CO[C@@H]8O[C@H](CO)[C@@H](O)[C@H](O)[C@H]8O)[C@@H](O)[C@H](O)[C@H]7O)CC[C@@]6(C)[C@]5(C)CC[C@H]4C3(C)C)OC[C@H](O)[C@@H]2O[C@@H]2OC[C@@H](O[C@@H]3O[C@H](CO)[C@@H](O)[C@H](O)[C@H]3O)[C@H](O)[C@H]2O)[C@H](O)[C@H](O[C@@H]2OC[C@@H](O)[C@H](O)[C@H]2O)[C@H]1O` [SCOPOSIDE C], the minimal inhibitory concentration (MIC) in the experiment on Escherichia coli (ATCC 23999, 24 h) amounted to 128 µg/mL (≈ 86.2 µM); in the experiment on Pseudomonas aeruginosa (ATCC 27853, 24 h) it was 128 µg/mL (≈ 86.2 µM); in the experiment on Salmonella enterica (CCM 5445, 24 h) it was 64 µg/mL (≈ 43.1 µM); against Klebsiella pneumoniae (CCM 2318, 24 h), 64 µg/mL (≈ 43.1 µM); with Staphylococcus aureus, 64 µg/mL (≈ 43.1 µM); in experiment [1] (ATCC 12228, 24 h) it was 64 µg/mL (≈ 43.1 µM). In addition, the MIC against Bacillus cereus (ATCC 7064, 24 h) came to 32 µg/mL (≈ 21.5 µM); against Enterococcus faecalis (ATCC 29212, 24 h), 32 µg/mL (≈ 21.5 µM).

For GENTAMICIN, the minimum inhibitory concentration (MIC) against Escherichia coli turned out to be 1 µg/mL; in the experiment with Pseudomonas aeruginosa, 2 µg/mL; in the experiment with Salmonella enterica (Salmonella enterica subsp. enterica serovar Typhimurium) it was 1 µg/mL; in the experiment with Klebsiella pneumoniae it was 4 µg/mL; with Staphylococcus aureus it was 1 µg/mL; in experiment [1], 1 µg/mL. Moreover, the minimal inhibitory concentration (MIC) in the experiment on Bacillus cereus turned out to be 4 µg/mL; with Enterococcus faecalis, 16 µg/mL.

By MIC is commonly meant the least concentration at which growth counts as inhibited. A higher MIC goes with a need for much substance.
